EC50, Activity and Ratio EC50 data for 33 molecules are collected here from ChEMBL document CHEMBL1145440, “SAR and QSAR studies on the N-terminally acylated pentapeptide agonists for GPR54” (J Med Chem, 2007).

Assay [1] addresses T1, KiSS-1 receptor (Homo sapiens, UniProt Q969F8). Nature of the assay: Agonist activity at GPR54 expressed in CHO cells assessed as intracellular calcium mobilization. It counts as functional, cell-based.
The target of assay [2] is T1, KiSS-1 receptor. Nature of the assay: Agonist activity at GPR54 expressed in CHO cells assessed as intracellular calcium mobilization at 10 nM relative to KP-10. The class given is functional, cell-based. The method, boiled down: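 FLIPR Fluo3 Ca2+ mobilization in CHO/dhfr cells stably expressing GPR54, read over 40 s. Peptide tested at 10 nM (n = 3). Maximum signal expressed as a percentage of the maximum induced by 1 µM KP-10 (n = 3).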

Assay [3] addresses T1, KiSS-1 receptor. Put plainly: Ratio of EC50 of drug for GPR54 to EC50 of KP-10 for GPR54. It counts as functional. The gist of the method:
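Q calculated as EC50(compound)/EC50(KP-10), with KP-10 run as control on each FLIPR Ca2+ plate (GPR54/CHO cells) to correct for plate-to-plate variation.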

Square brackets hold non-standard residues; d marks the D form. Peptide text beside a SMILES is read from it. Trx = NC[C@H]1CC[C@H](C(=O)O)CC1; 4Amb = NCc1ccc(C(=O)O)cc1; 3Abz = Nc1cccc(C(=O)O)c1; 4Abz = Nc1ccc(C(=O)O)cc1; 2Abz = Nc1ccccc1C(=O)O; Ahx = NCCCCCC(=O)O

T1 sequence (Q969F8 whole entry): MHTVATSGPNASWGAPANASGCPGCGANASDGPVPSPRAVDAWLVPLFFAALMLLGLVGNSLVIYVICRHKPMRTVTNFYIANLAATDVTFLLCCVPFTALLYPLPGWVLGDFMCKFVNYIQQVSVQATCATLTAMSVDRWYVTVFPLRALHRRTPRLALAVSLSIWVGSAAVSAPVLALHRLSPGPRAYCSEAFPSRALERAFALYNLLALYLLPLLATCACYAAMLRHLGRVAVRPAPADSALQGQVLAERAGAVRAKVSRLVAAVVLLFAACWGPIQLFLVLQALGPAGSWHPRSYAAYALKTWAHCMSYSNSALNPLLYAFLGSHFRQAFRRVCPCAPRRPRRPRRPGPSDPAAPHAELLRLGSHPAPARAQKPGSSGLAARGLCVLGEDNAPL

With `CC(C)C[C@H](NC(=O)CNC(=O)[C@H](Cc1ccccc1)NC(=O)c1c(F)c(F)c(F)c(F)c1F)C(=O)N[C@@H](CCCNC(=N)N)C(=O)N[C@@H](Cc1c[nH]c2ccccc12)C(N)=O`, the EC50 in assay [1] is over 100 nM. Moreover, the Activity in assay [2] amounted to 0.6%.

Take `CC(C)C[C@H](NC(=O)CNC(=O)[C@H](Cc1ccccc1)NC(=O)c1ccncc1)C(=O)N[C@@H](CCCNC(=N)N)C(=O)N[C@@H](Cc1c[nH]c2ccccc12)C(N)=O`: the Ratio EC50 in assay [3] stood at 2.4. In assay [1], the EC50 was 1.7 nM. Besides, in assay [2], the Activity was found to be 102%. For `CC(C)C[C@H](NC(=O)CNC(=O)[C@H](Cc1ccccc1)NC(=O)c1ccc(Cl)cc1)C(=O)N[C@@H](CCCNC(=N)N)C(=O)N[C@@H](Cc1c[nH]c2ccccc12)C(N)=O`, the Activity in assay [2] came to 91.8%. In the case of `CC(C)C[C@H](NC(=O)CNC(=O)[C@H](Cc1ccccc1)NC(=O)c1ccccc1O)C(=O)N[C@@H](CCCN=C(N)N)C(=O)N[C@@H](Cc1c[nH]c2ccccc12)C(N)=O`, the EC50 in assay [1] came out at 5 nM.

For `CC(C)C[C@H](NC(=O)CNC(=O)[C@H](Cc1ccccc1)NC(=O)c1cccc(O)c1)C(=O)N[C@@H](CCCNC(=N)N)C(=O)N[C@@H](Cc1c[nH]c2ccccc12)C(N)=O`, the Ratio EC50 in assay [3] is 1.6. Further, the EC50 in assay [1] is 1.2 nM. Further, the Activity in assay [2] was 99.7%. Taken in the same sequence, the figures for `CC(C)C[C@H](NC(=O)CNC(=O)[C@H](Cc1ccccc1)NC(=O)c1ccc([N+](=O)[O-])cc1)C(=O)N[C@@H](CCCNC(=N)N)C(=O)N[C@@H](Cc1c[nH]c2ccccc12)C(N)=O` were 1.5, 1 nM and 94.3%. For the molecule `CC(C)C[C@H](NC(=O)CNC(=O)[C@H](Cc1ccccc1)NC(=O)c1ccc(CNC(=N)N)cc1)C(=O)N[C@@H](CCCNC(=N)N)C(=O)N[C@@H](Cc1c[nH]c2ccccc12)C(N)=O`, the Activity in assay [2] amounted to 93.7%.

For the molecule `CC(C)C[C@H](NC(=O)CNC(=O)[C@H](Cc1ccccc1)NC(=O)c1ccc(CO)cc1)C(=O)N[C@@H](CCCNC(=N)N)C(=O)N[C@@H](Cc1c[nH]c2ccccc12)C(N)=O`, the Ratio EC50 in assay [3] stood at 4.7. Further, the Activity in assay [2] worked out at 95.4%. As for `CC(C)C[C@H](NC(=O)CNC(=O)[C@H](Cc1ccccc1)NC(=O)[C@H]1CC[C@H](CN)CC1)C(=O)N[C@@H](CCCNC(=N)N)C(=O)N[C@@H](Cc1c[nH]c2ccccc12)C(N)=O` (H-[Trx]FGLRW-NH2), in assay [2], the Activity was 9.9%. Still for that read-out and setting: for `CC(C)C[C@H](NC(=O)CNC(=O)[C@H](Cc1ccccc1)NC(=O)CCCCCN)C(=O)N[C@@H](CCCNC(=N)N)C(=O)N[C@@H](Cc1c[nH]c2ccccc12)C(N)=O` (H-[Ahx]FGLRW-NH2) the value was 1.6%; for `CC(C)C[C@H](NC(=O)CNC(=O)[C@H](Cc1ccccc1)NC(=O)c1ccc(CN(Cc2ccccn2)Cc2ccccn2)cc1)C(=O)N[C@@H](CCCNC(=N)N)C(=O)N[C@@H](Cc1c[nH]c2ccccc12)C(N)=O`, 88.9%; for `CC(C)C[C@H](NC(=O)CNC(=O)[C@H](Cc1ccccc1)NC(=O)c1c[nH]cn1)C(=O)N[C@@H](CCCNC(=N)N)C(=O)N[C@@H](Cc1c[nH]c2ccccc12)C(N)=O`, 88.4%. Turning to `CC(C)C[C@H](NC(=O)CNC(=O)[C@H](Cc1ccccc1)NC(=O)c1ccccc1OC(=O)c1ccccc1O)C(=O)N[C@@H](CCCNC(=N)N)C(=O)N[C@@H](Cc1c[nH]c2ccccc12)C(N)=O`, the Ratio EC50 in assay [3] is 4. Also, the EC50 in assay [1] was determined as 3 nM. Moreover, the Activity in assay [2] is 92.1%.

For the molecule `COc1ccc(C(=O)N[C@@H](Cc2ccccc2)C(=O)NCC(=O)N[C@@H](CC(C)C)C(=O)N[C@@H](CCCNC(=N)N)C(=O)N[C@@H](Cc2c[nH]c3ccccc23)C(N)=O)cc1`, the Ratio EC50 in assay [3] stood at 1.6. The EC50 in assay [1] turned out to be 1.2 nM. Also, the Activity in assay [2] was determined as 104%. As to `CC(C)C[C@H](NC(=O)CNC(=O)[C@H](Cc1ccccc1)NC(=O)c1ccc(CNCc2ccccc2)cc1)C(=O)N[C@@H](CCCNC(=N)N)C(=O)N[C@@H](Cc1c[nH]c2ccccc12)C(N)=O`, the Ratio EC50 in assay [3] stood at 5.6. In addition, the EC50 in assay [1] worked out at 3.3 nM. Also, the Activity in assay [2] came to 86.5%. For the molecule `CC(C)C[C@H](NC(=O)CNC(=O)[C@H](Cc1ccccc1)NC(=O)c1ccccc1O)C(=O)N[C@@H](CCCNC(=N)N)C(=O)N[C@@H](Cc1c[nH]c2ccccc12)C(N)=O`, the Ratio EC50 in assay [3] was 6.6. The Activity in assay [2] was found to be 90.1%. Take `CC(C)C[C@H](NC(=O)CNC(=O)[C@H](Cc1ccccc1)NC(=O)c1ccc[nH]1)C(=O)N[C@@H](CCCNC(=N)N)C(=O)N[C@@H](Cc1c[nH]c2ccccc12)C(N)=O`: the Ratio EC50 in assay [3] came out at 1.7. In addition, the Activity in assay [2] came to 95.8%.

As for `CC(C)C[C@H](NC(=O)CNC(=O)[C@H](Cc1ccccc1)NC(=O)c1ccc(CNCc2ccccn2)cc1)C(=O)N[C@@H](CCCNC(=N)N)C(=O)N[C@@H](Cc1c[nH]c2ccccc12)C(N)=O`, in assay [3], the Ratio EC50 worked out at 4.5. The EC50 in assay [1] was found to be 2.7 nM. The Activity in assay [2] turned out to be 89.3%. `CC(C)C[C@H](NC(=O)CNC(=O)[C@H](Cc1ccccc1)NC(=O)c1cc(O)c(O)c(O)c1)C(=O)N[C@@H](CCCNC(=N)N)C(=O)N[C@@H](Cc1c[nH]c2ccccc12)C(N)=O`: the Activity in assay [2] came to 1%. Regarding `CC(C)C[C@H](NC(=O)CNC(=O)[C@H](Cc1ccccc1)NC(=O)c1ccccc1N)C(=O)N[C@@H](CCCNC(=N)N)C(=O)N[C@@H](Cc1c[nH]c2ccccc12)C(N)=O` (H-[2Abz]FGLRW-NH2), the Ratio EC50 in assay [3] was 2.8. Besides, the EC50 in assay [1] amounted to 3.1 nM. Moreover, the Activity in assay [2] is 94%.

In the case of `CC(C)C[C@H](NC(=O)CNC(=O)[C@H](Cc1ccccc1)NC(=O)c1ccc(CO)cc1)C(=O)N[C@@H](CCCN=C(N)N)C(=O)N[C@@H](Cc1c[nH]c2ccccc12)C(N)=O`, the EC50 in assay [1] is 3 nM. With `CC(C)C[C@H](NC(=O)CNC(=O)[C@H](Cc1ccccc1)NC(=O)c1ccc(N)cc1)C(=O)N[C@@H](CCCNC(=N)N)C(=O)N[C@@H](Cc1c[nH]c2ccccc12)C(N)=O` (H-[4Abz]FGLRW-NH2), the Activity in assay [2] amounted to 90.4%. `CC(C)C[C@H](NC(=O)CNC(=O)[C@H](Cc1ccccc1)NC(=O)c1cc(O)c(O)c(O)c1)C(=O)N[C@@H](CCCN=C(N)N)C(=O)N[C@@H](Cc1c[nH]c2ccccc12)C(N)=O`: the 50% effective concentration (EC50) in assay [1] was over 100 nM.

In the case of `CC(C)C[C@H](NC(=O)CNC(=O)[C@H](Cc1ccccc1)NC(=O)c1ccc[nH]1)C(=O)N[C@@H](CCCN=C(N)N)C(=O)N[C@@H](Cc1c[nH]c2ccccc12)C(N)=O`, in assay [1], the EC50 is 2 nM. As to `CC(C)C[C@H](NC(=O)CNC(=O)[C@H](Cc1ccccc1)NC(=O)c1ccc(F)cc1)C(=O)N[C@@H](CCCNC(=N)N)C(=O)N[C@@H](Cc1c[nH]c2ccccc12)C(N)=O`, the Activity in assay [2] is 95.6%. As to `CC(C)C[C@H](NC(=O)CNC(=O)[C@H](Cc1ccccc1)NC(=O)c1ccc(CN(Cc2ccccc2)Cc2ccccc2)cc1)C(=O)N[C@@H](CCCNC(=N)N)C(=O)N[C@@H](Cc1c[nH]c2ccccc12)C(N)=O`, the Activity in assay [2] was 9.3%. Turning to `CC(C)C[C@H](NC(=O)CNC(=O)[C@H](Cc1ccccc1)NC(=O)c1cccnc1)C(=O)N[C@@H](CCCNC(=N)N)C(=O)N[C@@H](Cc1c[nH]c2ccccc12)C(N)=O`, the Ratio EC50 in assay [3] was determined as 4.1. Moreover, the EC50 in assay [1] was determined as 3 nM. In addition, the Activity in assay [2] is 93.5%. As to `CC(C)C[C@H](NC(=O)CNC(=O)[C@H](Cc1ccccc1)NC(=O)c1ccccn1)C(=O)N[C@@H](CCCN=C(N)N)C(=O)N[C@@H](Cc1c[nH]c2ccccc12)C(N)=O`, the EC50 in assay [1] was 0.8 nM. As for `CC(C)C[C@H](NC(=O)CNC(=O)[C@H](Cc1ccccc1)NC(=O)c1ccc(O)cc1)C(=O)N[C@@H](CCCNC(=N)N)C(=O)N[C@@H](Cc1c[nH]c2ccccc12)C(N)=O`, in assay [2], the Activity was 94.6%. Regarding `CC(C)C[C@H](NC(=O)CNC(=O)[C@H](Cc1ccccc1)NC(=O)c1ccc(NC(=N)N)cc1)C(=O)N[C@@H](CCCNC(=N)N)C(=O)N[C@@H](Cc1c[nH]c2ccccc12)C(N)=O`, in assay [3], the Ratio EC50 came to 2.9. Further, in assay [1], the EC50 came to 1.7 nM. For the same molecule, the Activity in assay [2] came out at 91.2%.

In the case of `CC(C)C[C@H](NC(=O)CNC(=O)[C@H](Cc1ccccc1)NC(=O)c1cccc(N)c1)C(=O)N[C@@H](CCCNC(=N)N)C(=O)N[C@@H](Cc1c[nH]c2ccccc12)C(N)=O` (H-[3Abz]FGLRW-NH2), the Ratio EC50 in assay [3] came out at 4.2. Moreover, in assay [1], the EC50 was 4.7 nM. In addition, in assay [2], the Activity stood at 88.5%. Consider `CC(C)C[C@H](NC(=O)CNC(=O)[C@H](Cc1ccccc1)NC(=O)c1ccc(CN)cc1)C(=O)N[C@@H](CCCNC(=N)N)C(=O)N[C@@H](Cc1c[nH]c2ccccc12)C(N)=O` (H-[4Amb]FGLRW-NH2), for which the Ratio EC50 in assay [3] worked out at 3.4. In addition, the EC50 in assay [1] is 3.1 nM. Moreover, in assay [2], the Activity amounted to 96.5%.

With `CC(=O)NCc1ccc(C(=O)N[C@@H](Cc2ccccc2)C(=O)NCC(=O)N[C@@H](CC(C)C)C(=O)N[C@@H](CCCNC(=N)N)C(=O)N[C@@H](Cc2c[nH]c3ccccc23)C(N)=O)cc1` (Ac-[4Amb]FGLRW-NH2), the Activity in assay [2] amounted to 101%.
